Results taken from ChEMBL document CHEMBL1135543, “Alpha(1)-adrenoceptor antagonists. 4. Pharmacophore-based design, synthesis, and biological evaluation of new imidazo-, benzimidazo-, and indoloarylpiperazine derivatives” (J Med Chem, 2002).

Columns and labels:
[1] = target: T1, 5-hydroxytryptamine receptor 1A (Rattus norvegicus, UniProt P19327); assay: Binding affinity against 5-hydroxytryptamine 1A receptor by displacing [3H]8-OH-DPAT radioligand in rat cortex membrane; type: cell membranes
T1 sequence (P19327 whole entry): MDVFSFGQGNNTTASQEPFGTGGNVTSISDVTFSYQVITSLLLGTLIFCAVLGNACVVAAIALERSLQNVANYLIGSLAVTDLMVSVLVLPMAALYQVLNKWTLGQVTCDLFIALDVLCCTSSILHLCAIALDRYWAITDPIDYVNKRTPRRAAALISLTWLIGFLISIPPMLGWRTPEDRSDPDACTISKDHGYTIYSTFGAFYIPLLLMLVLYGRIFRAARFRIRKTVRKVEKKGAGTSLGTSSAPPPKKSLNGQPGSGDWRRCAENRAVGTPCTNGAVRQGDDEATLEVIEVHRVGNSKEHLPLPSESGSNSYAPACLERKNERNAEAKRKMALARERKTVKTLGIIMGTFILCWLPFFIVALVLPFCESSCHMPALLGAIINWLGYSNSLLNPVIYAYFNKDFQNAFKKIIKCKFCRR
Procedure, shortened: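 Rat cortex membranes, pre-incubated 10 min at 37 °C to remove endogenous 5-HT, stored at –80 °C, then resuspended in 50 mM Tris-HCl pH 7.4 (0.2–0.3 mg protein). GF/C filtration, scintillation counting.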

[2] = target: T2, Adrenergic receptor alpha-1 (Rattus norvegicus, UniProt P15823+P23944+P43140); assay: Binding affinity against Alpha-1 adrenergic receptor by displacing [3H]-prazosin radioligand in rat cortex membrane; type: cell membranes, Brain
T2 sequence (P15823 whole entry): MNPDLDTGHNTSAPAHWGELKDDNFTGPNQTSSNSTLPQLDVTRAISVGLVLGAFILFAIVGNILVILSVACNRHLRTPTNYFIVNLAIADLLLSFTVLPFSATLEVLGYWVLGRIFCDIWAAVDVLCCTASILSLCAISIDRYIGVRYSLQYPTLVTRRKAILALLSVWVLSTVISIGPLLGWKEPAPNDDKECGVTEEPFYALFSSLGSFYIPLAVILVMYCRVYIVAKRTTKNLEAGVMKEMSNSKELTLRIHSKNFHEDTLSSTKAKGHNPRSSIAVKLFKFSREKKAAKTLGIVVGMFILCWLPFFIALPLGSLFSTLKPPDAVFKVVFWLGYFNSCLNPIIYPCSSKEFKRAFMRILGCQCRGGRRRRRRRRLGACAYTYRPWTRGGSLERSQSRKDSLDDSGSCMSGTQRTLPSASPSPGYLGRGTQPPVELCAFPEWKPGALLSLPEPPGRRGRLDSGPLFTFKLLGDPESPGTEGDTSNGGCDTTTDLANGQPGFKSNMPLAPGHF
T2 sequence (P23944 whole entry): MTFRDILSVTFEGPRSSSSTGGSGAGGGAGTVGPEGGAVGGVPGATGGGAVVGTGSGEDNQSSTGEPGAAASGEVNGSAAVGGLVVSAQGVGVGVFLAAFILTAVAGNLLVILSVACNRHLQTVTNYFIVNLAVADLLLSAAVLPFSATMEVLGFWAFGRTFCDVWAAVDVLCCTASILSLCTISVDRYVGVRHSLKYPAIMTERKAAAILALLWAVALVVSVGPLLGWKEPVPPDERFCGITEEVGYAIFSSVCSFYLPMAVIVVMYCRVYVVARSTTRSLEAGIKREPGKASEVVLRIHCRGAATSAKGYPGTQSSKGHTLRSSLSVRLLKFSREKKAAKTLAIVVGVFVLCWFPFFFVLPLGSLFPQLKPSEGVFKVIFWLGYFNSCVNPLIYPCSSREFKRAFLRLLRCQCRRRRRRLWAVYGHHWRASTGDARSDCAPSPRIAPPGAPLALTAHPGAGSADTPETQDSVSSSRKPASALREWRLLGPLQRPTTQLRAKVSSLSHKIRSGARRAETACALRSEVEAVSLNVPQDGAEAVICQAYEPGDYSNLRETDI
T2 sequence (P43140 whole entry): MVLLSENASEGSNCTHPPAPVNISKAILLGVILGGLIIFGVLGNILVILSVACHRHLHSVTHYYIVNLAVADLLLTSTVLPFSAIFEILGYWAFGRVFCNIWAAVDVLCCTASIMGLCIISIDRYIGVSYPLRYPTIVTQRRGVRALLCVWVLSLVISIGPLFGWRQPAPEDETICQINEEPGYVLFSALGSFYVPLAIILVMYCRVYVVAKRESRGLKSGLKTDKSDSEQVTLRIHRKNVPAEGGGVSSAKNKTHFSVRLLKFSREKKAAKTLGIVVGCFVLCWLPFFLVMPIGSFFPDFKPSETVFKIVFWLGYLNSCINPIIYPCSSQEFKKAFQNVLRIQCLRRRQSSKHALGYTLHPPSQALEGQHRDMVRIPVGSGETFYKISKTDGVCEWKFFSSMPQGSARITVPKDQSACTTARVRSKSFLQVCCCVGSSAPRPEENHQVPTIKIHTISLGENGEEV
Procedure, shortened: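 Rat cerebral cortex membranes washed in 50 mM Tris-HCl pH 7.7 with 5 mM EDTA, stored at –80 °C, then assayed in 50 mM Tris-HCl pH 7.7 (0.2–0.3 mg protein). Incubation 60 min at 25 °C with 0.1 nM [3H]prazosin; nonspecific binding defined with 1 μM prazosin. Seven displacer concentrations in triplicate, GF/C filtration. IC50 by log-probit, Ki by Cheng–Prusoff (Kd 0.24 nM).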

[3] = target: T3, Adrenergic receptor alpha-2 (Rattus norvegicus, UniProt P22086+P19328+P22909); assay: Binding affinity against Alpha-2 adrenergic receptor by displacing [3H]rauwolscine radioligand in rat cortex membrane; type: cell membranes, Brain
T3 sequence (P22086 whole entry): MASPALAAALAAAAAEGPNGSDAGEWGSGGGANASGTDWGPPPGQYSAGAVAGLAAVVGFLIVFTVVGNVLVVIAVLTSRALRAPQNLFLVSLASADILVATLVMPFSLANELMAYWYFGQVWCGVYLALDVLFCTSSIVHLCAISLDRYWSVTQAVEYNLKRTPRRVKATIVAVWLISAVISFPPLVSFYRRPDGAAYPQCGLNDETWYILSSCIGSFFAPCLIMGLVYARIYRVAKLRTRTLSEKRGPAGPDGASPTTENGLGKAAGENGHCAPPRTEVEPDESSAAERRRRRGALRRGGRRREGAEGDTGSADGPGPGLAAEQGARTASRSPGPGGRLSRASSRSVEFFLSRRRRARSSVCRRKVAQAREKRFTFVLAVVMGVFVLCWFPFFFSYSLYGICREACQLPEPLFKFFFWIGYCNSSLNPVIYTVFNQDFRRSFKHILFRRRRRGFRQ
T3 sequence (P19328 whole entry): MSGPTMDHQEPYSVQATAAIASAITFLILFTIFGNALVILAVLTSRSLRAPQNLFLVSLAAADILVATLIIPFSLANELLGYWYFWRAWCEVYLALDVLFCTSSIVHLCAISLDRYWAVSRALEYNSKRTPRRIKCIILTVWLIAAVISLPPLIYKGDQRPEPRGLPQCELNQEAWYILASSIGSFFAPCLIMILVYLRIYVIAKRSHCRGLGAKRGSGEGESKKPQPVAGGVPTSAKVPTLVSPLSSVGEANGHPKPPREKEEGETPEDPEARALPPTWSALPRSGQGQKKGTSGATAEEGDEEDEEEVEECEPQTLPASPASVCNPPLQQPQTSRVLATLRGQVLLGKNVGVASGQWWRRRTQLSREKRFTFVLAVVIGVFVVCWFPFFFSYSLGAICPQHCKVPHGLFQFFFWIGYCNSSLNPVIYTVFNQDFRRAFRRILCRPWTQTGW
T3 sequence (P22909 whole entry): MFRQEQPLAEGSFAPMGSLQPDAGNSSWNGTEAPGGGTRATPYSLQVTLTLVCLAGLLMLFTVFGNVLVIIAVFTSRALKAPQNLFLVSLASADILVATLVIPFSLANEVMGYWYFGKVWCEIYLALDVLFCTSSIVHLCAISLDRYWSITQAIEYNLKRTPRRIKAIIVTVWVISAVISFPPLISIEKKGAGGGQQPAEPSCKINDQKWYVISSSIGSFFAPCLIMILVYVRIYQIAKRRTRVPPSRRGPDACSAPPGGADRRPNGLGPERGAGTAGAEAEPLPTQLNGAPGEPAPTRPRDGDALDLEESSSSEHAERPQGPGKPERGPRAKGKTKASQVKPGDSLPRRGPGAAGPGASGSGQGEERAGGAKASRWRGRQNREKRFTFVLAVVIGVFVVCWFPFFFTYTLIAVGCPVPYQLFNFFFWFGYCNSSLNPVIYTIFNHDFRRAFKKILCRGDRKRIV

[4] = target: T2, Adrenergic receptor alpha-1; assay: Intrinsic activity for displacement of [3H]prazosin from Alpha-1 adrenergic receptor of rat cerebral cortex membrane in the absence of 1 nM GTP; type: tissue-based
Procedure, shortened: (§1)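 [3H]prazosin competition on rat cerebral cortex membranes, run with and without GTP (1 nM in table footnote, 1 mM in text). The GTP shift is the ratio of the affinity constant with GTP to that without. Values are means ± SEM of three experiments.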

[5] = target: T2, Adrenergic receptor alpha-1; assay: Intrinsic activity for displacement of [3H]prazosin from Alpha-1 adrenergic receptor of rat cerebral cortex membrane in the presence of 1 nM GTP; type: tissue-based; procedure, shortened: as §1
[6] = target: T2, Adrenergic receptor alpha-1; assay: Binding affinity against Alpha-1 adrenergic receptor by displacing [3H]prazosin radioligand in rat cortex membrane.; type: cell membranes, Brain

SMILES | Ki [1] | Ki [2] | Ki [3] | Ki [4] | Ki [5] | Ki [6]
O=c1ccc(-n2cnc3ccccc32)nn1CCN1CCN(c2ccccc2Cl)CC1 | 1010 nM | 70.4 nM | 265 nM |  |  | 
O=c1ccc(-n2cnc3ccccc32)nn1CCCCCCN1CCN(c2ccccc2Cl)CC1 | 617 nM | 15.1 nM | 31.5 nM |  |  | 
COc1ccccc1N1CCN(CCCCCn2nc(-n3ccnc3)ccc2=O)CC1 | 223 nM | 37.5 nM | 427 nM |  |  | 
COc1ccccc1N1CCN(CCCCn2nc(-n3cnc4ccccc43)ccc2=O)CC1 | 315 nM |  |  | 1.2 nM | 0.97 nM | 
COc1ccccc1N1CCN(CCn2nc(-n3ccnc3)ccc2=O)CC1 |  | 237 nM | 1492 nM |  |  | 
O=c1ccc(-n2ccnc2)nn1CCCCCN1CCN(c2ccccc2Cl)CC1 | 323 nM | 23.3 nM | 134 nM |  |  | 
COc1ccccc1N1CCN(CCn2nc(-n3cnc4ccccc43)ccc2=O)CC1 | 541 nM | 33 nM | 350 nM |  |  | 
O=c1ccc(-n2ccnc2)nn1CCCCCCN1CCN(c2ccccc2Cl)CC1 |  | 29.7 nM | 138 nM |  |  | 
O=c1ccc(-n2ccnc2)nn1CCCN1CCN(c2ccccc2Cl)CC1 | 617 nM |  |  |  |  | 
COc1ccccc1N1CCN(CCCCCCn2nc(-n3ccnc3)ccc2=O)CC1 |  | 52.5 nM | 131 nM |  |  | 
COc1ccccc1N1CCN(CCCn2nc(-n3cnc4ccccc43)ccc2=O)CC1 | 382 nM |  |  |  |  | 
COc1ccccc1N1CCN(CCCCCCCn2nc(-n3cnc4ccccc43)ccc2=O)CC1 |  | 1.7 nM | 89.8 nM |  |  | 
O=c1ccc(-n2cnc3ccccc32)nn1CCCN1CCN(c2ccccc2Cl)CC1 | 461 nM |  |  |  |  | 
COc1ccccc1N1CCN(CCn2nc(-n3ccc4ccccc43)ccc2=O)CC1 | 310 nM | 22.7 nM | 1098 nM |  |  | 
COc1ccccc1N1CCN(CCCCCCn2nc(-n3ccc4ccccc43)ccc2=O)CC1 | 514 nM | 2.8 nM | 104 nM |  |  | 
O=c1ccc(-n2cnc3ccccc32)nn1CCCCCN1CCN(c2ccccc2Cl)CC1 | 351 nM | 4.5 nM | 127 nM |  |  | 
O=c1ccc(-n2ccnc2)nn1CCN1CCN(c2ccccc2Cl)CC1 |  | 472 nM | 2072 nM |  |  | 
O=c1ccc(-n2ccnc2)nn1CCCCN1CCN(c2ccccc2Cl)CC1 |  | 24.6 nM | 65.2 nM |  |  | 
COc1ccccc1N1CCN(CCCn2nc(-n3ccnc3)ccc2=O)CC1 | 463 nM |  |  |  |  | 

Continued by falling Ki [1], values first:

Ki [1] | Ki [2] | Ki [3] | Ki [4] | Ki [5] | Ki [6] | SMILES
182 nM | 1 nM | 10.3 nM |  |  |  | O=c1ccc(-n2cnc3ccccc32)nn1CCCCCCCN1CCN(c2ccccc2Cl)CC1
181 nM | 1.3 nM | 5.8 nM |  |  |  | O=c1ccc(-n2cnc3ccccc32)nn1CCCCN1CCN(c2ccccc2Cl)CC1
181 nM |  | 306 nM |  |  | 1.1 nM | COc1ccccc1N1CCN(CCCCCCCn2nc(-n3ccc4ccccc43)ccc2=O)CC1
141 nM | 6.8 nM | 95.6 nM |  |  |  | COc1ccccc1N1CCN(CCCCCn2nc(-n3ccc4ccccc43)ccc2=O)CC1
127 nM | 3.1 nM | 30.5 nM |  |  |  | COc1ccccc1N1CCN(CCCCCn2nc(-n3cnc4ccccc43)ccc2=O)CC1
106 nM | 6.4 nM | 113 nM |  |  |  | COc1ccccc1N1CCN(CCCCCCn2nc(-n3cnc4ccccc43)ccc2=O)CC1
103 nM | 3.2 nM | 170 nM |  |  |  | COc1ccccc1N1CCN(CCCn2nc(-n3ccc4ccccc43)ccc2=O)CC1
98.7 nM |  | 76.5 nM |  |  | 6 nM | COc1ccccc1N1CCN(CCCCCCCn2nc(-n3ccnc3)ccc2=O)CC1
